Source: ChEMBL document CHEMBL1152601, “Synthesis and biological evaluation of novel phthalazinone derivatives as topically active phosphodiesterase 4 inhibitors” (Bioorg Med Chem, 2009)

Tests used:
Blood = assay: Antiinflammatory activity against Sprague-Dawley rat whole blood assessed as suppression of LPS-induced TNFalpha production by ELISA; format: functional, tissue-based
Method in brief: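 Blood from 10-week-old male Sprague-Dawley rats, drawn from the abdominal vein under ether anesthesia into 1.6 mg/mL EDTA. Compound diluted from 10 mM DMSO stock, preincubated with blood for 30 min at 37 °C in 5% CO2. LPS (100 µg/mL solution, 10 µL to 90 µL) added, then 5 h incubation. PBS added, centrifuged, supernatant TNF-α measured by ELISA. IC50 derived for 50% inhibition.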

[1] = biological target: 3',5'-cyclic-AMP phosphodiesterase 4D (Homo sapiens, UniProt Q08499); assay: Inhibition of human recombinant PDE4D catalytic domain cloned from human HL60 cells assessed as inhibition of cAMP hydrolysis
Sequence of 3',5'-cyclic-AMP phosphodiesterase 4D (Q08499 whole entry, the tested form may be a part): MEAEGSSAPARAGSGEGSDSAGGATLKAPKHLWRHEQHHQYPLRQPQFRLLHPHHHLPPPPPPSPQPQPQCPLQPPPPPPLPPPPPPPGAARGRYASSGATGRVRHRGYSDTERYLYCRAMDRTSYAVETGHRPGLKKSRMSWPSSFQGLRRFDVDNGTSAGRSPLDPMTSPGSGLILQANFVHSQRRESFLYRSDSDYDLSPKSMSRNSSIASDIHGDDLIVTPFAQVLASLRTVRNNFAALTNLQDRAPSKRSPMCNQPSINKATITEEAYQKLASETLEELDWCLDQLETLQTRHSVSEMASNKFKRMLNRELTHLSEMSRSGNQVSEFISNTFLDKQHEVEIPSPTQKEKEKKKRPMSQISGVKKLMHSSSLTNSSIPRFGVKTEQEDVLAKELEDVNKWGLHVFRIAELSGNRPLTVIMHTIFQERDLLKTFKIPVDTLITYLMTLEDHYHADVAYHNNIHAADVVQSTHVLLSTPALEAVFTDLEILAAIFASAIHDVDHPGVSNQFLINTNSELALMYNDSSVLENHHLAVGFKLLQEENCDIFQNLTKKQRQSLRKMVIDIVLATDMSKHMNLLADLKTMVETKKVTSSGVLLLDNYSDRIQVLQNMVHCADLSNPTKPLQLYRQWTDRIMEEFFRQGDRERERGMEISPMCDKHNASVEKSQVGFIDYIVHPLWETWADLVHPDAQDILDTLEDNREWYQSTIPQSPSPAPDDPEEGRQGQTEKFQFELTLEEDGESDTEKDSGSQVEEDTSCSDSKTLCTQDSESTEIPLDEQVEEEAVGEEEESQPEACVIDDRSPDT

Mus musculus = assay: Reduction of dermatitis in topically administered BALB/c mouse assessed as reduction of TNCB-induced ear swelling; format: functional; design: scale not given: the % may be the effect or the level left
Method in brief: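 Eight-week-old male BALB/c mice with TNCB-induced dermatitis on the right pinna. 20 mg of 1% compound in vaseline ointment applied topically; diseased controls got plain vaseline during the last week (n = 4). The untreated left pinna served as normal reference. Pinna thickness measured by digital micrometer 6 h after the last application. Percent reduction of swelling (right minus left) calculated relative to the diseased control.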

[2] = Half life in human liver S9 fraction; format: ADME, subcellular
Method in brief: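 Human liver S9 fraction (1 mg protein/mL) in 100 mM potassium phosphate pH 7.4 with NADPH-generating system, preincubated 5 min at 37 °C. Compound added from methanol to 2 µM final, incubated 0, 2 or 10 min at 37 °C, stopped with acetonitrile. Parent remaining quantified by HPLC, UV 314 nm. Half-life obtained as -0.693/k, k from log-linear regression of percent remaining.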

[3] = Rattus norvegicus, Sprague-Dawley, Blood

Row | Compound | IC50 (Blood; [3]) [nM] | IC50 [1] [nM] | IC50 (Blood) [nM] | Activity (Mus musculus) [%] | half-life [2] [min]
1 | COc1ccc(C2=NN(Cc3ccc(CN4CCOCC4)cc3)C(=O)CC2)cc1OC | 442 | 45.9 | – | – | –
2 | COc1ccc(C2=NN(Cc3ccc(CN4CCOCC4)cc3)C(=O)[C@@H]3CC=CC[C@H]23)cc1OC.Cl | – | 0.3 | 4.2 | 38.5 | 6
3 | COc1ccc(C2=NN(Cc3ccc(CN4CCOCC4)cc3)C(=O)[C@@H]3CC=CC[C@H]23)cc1OC | – | 8.8 | 82.2 | – | –
4 | COc1ccc(C2=NNC(=O)[C@@H]3CC=CC[C@H]23)cc1OC (racemic) | 207 | 85 | – | – | –
5 | COc1ccc(C2=NN(Cc3ccc(CN4CCOCC4)cc3)C(=O)[C@@H]3CC=CC[C@H]23)cc1OC (racemic) | – | 0.9 | 0.9 | – | –
6 | COc1ccc(C2=NN(Cc3ccccc3CN3CCOCC3)C(=O)[C@@H]3CC=CC[C@H]23)cc1OC (relative stereo) | 1 | 1.3 | – | 36.8 | –
7 | COc1ccc(C2=NN(C/C=C/Cn3ccnc3)C(=O)[C@@H]3CC=CC[C@H]23)cc1OC (relative stereo) | 0.7 | 0.4 | – | – | –
8 | COc1ccc(C2=NN(Cc3ccc(Cn4ccnc4)cc3)C(=O)[C@@H]3CC=CC[C@H]23)cc1OC (relative stereo) | 0.5 | 0.7 | – | – | –
9 | COc1ccc(C2=NN(Cc3ccc(CN4CCN(C)CC4)cc3)C(=O)[C@@H]3CC=CC[C@H]23)cc1OC (relative stereo) | 14.5 | 2 | – | – | –
10 | COc1ccc(C2=NN(Cc3ccc(CN(C)C)cc3)C(=O)[C@@H]3CC=CC[C@H]23)cc1OC (relative stereo) | 34.9 | 9.7 | – | – | –
11 | COc1ccc(C2=NN(Cc3ccc(CN4CCC(=O)CC4)cc3)C(=O)[C@@H]3CC=CC[C@H]23)cc1OC (relative stereo) | 3 | 0.9 | – | 36.8 | –
12 | COc1ccc(C2=NN(Cc3ccccc3CN3CCOCC3)C(=O)[C@@H]3CCCC[C@H]23)cc1OC (relative stereo) | 4.6 | 1 | – | – | –
13 | COc1ccc(C2=NN(CCOCCn3ccnc3)C(=O)[C@@H]3CC=CC[C@H]23)cc1OC (relative stereo) | 9.1 | 5.2 | – | – | –
14 | COc1ccc(C2=NN(Cc3cccc(CN4CCOCC4)c3)C(=O)[C@@H]3CC=CC[C@H]23)cc1OC (relative stereo) | 3 | 1.4 | – | – | –
15 | COc1ccc(C2=NN(Cc3ccc(CN4CCC5(CC4)OCCO5)cc3)C(=O)[C@@H]3CC=CC[C@H]23)cc1OC (relative stereo) | 0.9 | 1.3 | – | – | –
16 | COc1ccc(C2=NN(Cc3ccc(CN4CCOCC4)cc3)C(=O)[C@@H]3C[C@H]23)cc1OC (relative stereo) | 119 | 16.4 | – | – | –
17 | COc1ccc(C2=NN(Cc3ccc(CN4CCCCC4)cc3)C(=O)[C@@H]3CC=CC[C@H]23)cc1OC (relative stereo) | 57.1 | 8.2 | – | – | –
18 | COc1ccc(C2=NN(Cc3ccc(CN4CCOCC4)cc3)C(=O)[C@@H]3CC[C@H]23)cc1OC (relative stereo) | 44.8 | 4.3 | – | – | –
19 | COc1ccc(C2=NN(CC(=O)NCCCn3ccnc3)C(=O)[C@@H]3CC=CC[C@H]23)cc1OC (relative stereo) | 112 | 14.3 | – | – | –
